# In article PMC10150180 (Acta Pharmaceutica Sinica. B, 2023):
# Peptide text beside a SMILES is read from it. * marks the point of attachment. Cbz = O=C(OCc1ccccc1)*
# How the values were obtained:
# [1] = tested on: SLUG degradation in AEC2s; assay: SLUG degradation in AEC2s with cycloheximide plus 3MA or MG132; assay type: cell-based, mouse; conditions: CHX 10 μg/mL with 3 MA 5 mmol/L or MG132 10 μmol/L
# [2] = tested on: mBLM-challenged mice; assay: MX69; assay type: in vivo, mouse; conditions: n = 5
# How it was run: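 Mice under avertin anaesthesia (400 mg/kg i.p.) received intratracheal bleomycin, 1 U/kg in LPS-free PBS, six times at 14-day intervals. The MDM2 inhibitor was given at 100 mg/kg/day i.p. for 3 days after every challenge and for 3 days before sacrifice. Read-outs: Slug immunoblot in sorted AEC2s (GAPDH loading control), right-lung hydroxyproline, Masson staining, and AEC2 colony-forming efficiency.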
# [3] = tested on: AEC2s; assay type: cell-based, mouse; conditions: 3D Matrigel co-culture with MLg2908 cells, Day 14, n = 3
# How it was run: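 Mouse AEC2s were sorted as DAPI-negative, lineage-negative, EpCAM-positive cells from lineage-depleted lung cells. 5 × 10^3 cells were embedded in Matrigel/DMEM (1:1) with 2 × 10^5 MLg2908 cells in Transwell inserts. Lower-chamber DMEM contained ITS, 10% FBS and antibiotics, changed daily. On Day 14, colonies above a size cutoff were counted by microscopy. CFE = colonies / input AEC2s.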
# [4] = target: TRIB3 (immobilized on CM5 sensor chips) (UniProt Q96RU7); assay: SPR
# UniProt Q96RU7, sequence (Q96RU7 whole entry): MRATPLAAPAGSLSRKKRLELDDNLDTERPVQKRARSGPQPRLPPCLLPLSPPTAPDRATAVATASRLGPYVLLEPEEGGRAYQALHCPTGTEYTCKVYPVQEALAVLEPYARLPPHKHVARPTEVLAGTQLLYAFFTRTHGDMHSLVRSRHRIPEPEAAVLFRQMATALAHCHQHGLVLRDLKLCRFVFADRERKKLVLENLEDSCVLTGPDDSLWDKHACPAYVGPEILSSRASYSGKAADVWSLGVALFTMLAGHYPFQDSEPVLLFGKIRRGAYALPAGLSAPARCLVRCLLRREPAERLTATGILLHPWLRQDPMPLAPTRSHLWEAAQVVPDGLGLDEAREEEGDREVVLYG
molecule,measurement,setting,value
CC(C)C[C@@H](C=O)NC(=O)[C@H](CC(C)C)NC(=O)[C@H](CC(C)C)NC(=O)OCc1ccccc1 [MG132] (Cbz-Leu-Leu-Leu-aldehyde),SLUG degradation,[1],suppressed
Cc1ccc(NS(=O)(=O)c2ccc3c(c2)C2C=CCC2C(c2ccc(C(=O)O)cc2)N3)cc1C (stereo not shown) [MX69],level of Slug in AEC2s,"[2]; AEC2s isolated from fibrotic mice but not control mice, immunoblot",increased
same,protein level of MDM2 in AEC2s,"[2]; AEC2s isolated from fibrotic mice, immunoblot",decreased
same,capacity of AEC2s mediated LAR (colony-forming efficiency),[2]; AEC2s sorted from MX69 treated mBLM mice,further declined
C[S+]([O-])c1ccc(-c2nc(-c3ccncc3)c(-c3ccc(F)cc3)[nH]2)cc1 (stereo not shown) [SB203580],CFE of AEC2s,[3],decreased
Oc1c2ccccc2c2c3c(cccc13)N=N2 [SP600125],CFE of AEC2s,[3],decreased
MR2 (from UniProt Q00987 460-470) (peptide),Kd,[4],46 nM
